Laboratory results taken from paper PMC5817033 (Nuclear medicine and biology, 2017).
Values joined by “and” are separate entries in the source; they are usually repeats but may differ in a detail not shown here. Equal entries are not always repeated. Where two headings read alike, the source gives them in different places.

Columns and labels:
[1] = Ex-vivo biodistribution of ^18F-1 co-injected with ^131I-OIH in normal rats; set-up: species or system Sprague-Dawley rats; details: mean ± SD
[2] = rat blood, mean of duplicate
[3] = rat urine collected for 10 min after i.v. injection
[4] = rat plasma, ultrafiltration, mean of duplicate
[5] = pH 7, room temperature, over 23 hours after labeling
[6] = normal rats, mean ± SD, cited from earlier work
[7] = cited from earlier work
[8] = Thermal stability of labeling precursor by HPLC; format: physicochemical; details: 110 °C for 1 hour
Outline: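 Tosylate labeling precursor heated at 110 °C for 1 hour. Stability is judged by comparing its HPLC chromatograms before and after heating.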

[9] = cited from earlier work; remark: listed apart in the source
[10] = rats, 1 h post injection; cited from earlier work

Row | Compound | Blood activity ([1]; 10 min after i.v. injection) [%ID] | Bowel activity (intestines and stomach) ([1]; 10 min after i.v. injection) [%ID] | Heart activity ([1]; 10 min after i.v. injection) [%ID] | Kidney activity ([1]; 10 min after i.v. injection) [%ID] | Liver activity ([1]; 10 min after i.v. injection) [%ID] | Lung activity ([1]; 10 min after i.v. injection) [%ID] | Spleen activity ([1]; 10 min after i.v. injection) [%ID] | Urine activity ([1]; 10 min after i.v. injection) [%ID] | Blood activity ([1]; 60 min after i.v. injection) [%ID] | Bowel activity (intestines and stomach) ([1]; 60 min after i.v. injection) [%ID] | Heart activity ([1]; 60 min after i.v. injection) [%ID] | Kidney activity ([1]; 60 min after i.v. injection) [%ID] | Liver activity ([1]; 60 min after i.v. injection) [%ID] | Lung activity ([1]; 60 min after i.v. injection) [%ID] | Spleen activity ([1]; 60 min after i.v. injection) [%ID] | Urine activity ([1]; 60 min after i.v. injection) [%ID] | Blood activity ([6]; 10 min after injection) [%ID] | Bowel activity (intestines and stomach) ([6]; 10 min after injection) [%ID] | Heart activity ([6]; 10 min after injection) [%ID] | Kidney activity ([6]; 10 min after injection) [%ID] | also measured
1 | O=C([O-])CN(CC[18F])CC(=O)[O-].[C-]#[O+].[C-]#[O+].[C-]#[O+].[Re+] [^18F-1, rhenium-tricarbonyl-N-(2-[^18F]fluoroethyl)iminodiacetic acid] | 5.2 ± 0.7 | 2.1 ± 1.7 | 0.1 ± 0.0 | 9.4 ± 2.0 | 5.6 ± 0.3 | 0.4 ± 0.1 | 0.1 ± 0.0 | 49.3 ± 3.7 | 0.3 ± 0.1 | 3.9 ± 2.0 | 0.0 ± 0.0 | 1.0 ± 0.7 | 0.4 ± 0.1 | 0.1 ± 0.1 | 0.0 ± 0.0 | 80.5 ± 4.4 | – | – | – | – | %Urine: urine activity as a percentage of ^131I-OIH (^18F/^131I-OIH ratio) ([1]; 10 min): 92% and 92 ± 14%; Bone uptake ([1]; 10 min after i.v. injection): 0.08 ± 0.01 %ID/g; %Urine: urine activity as a percentage of ^131I-OIH (^18F/^131I-OIH ratio) ([1]; 60 min): 95% and 95 ± 5%; Erythrocyte uptake (RCB) [2]: 21%; In vivo stability: HPLC analysis of urine for metabolites [3]: only the intact parent compound; Plasma protein binding (PPB) [4]: 87%; In vitro stability of formulated solution (HPLC) [5]: No measurable decomposition
2 | ^99mTc(CO)3(2-fluoroethyl)iminodiacetic acid [^99mTc-1] | – | – | – | – | – | – | – | – | – | – | – | – | – | – | – | – | 5.1 ± 0.9 | 2.9 ± 0.5 | 0.1 ± 0.0 | 6.6 ± 2.1 | %Urine: urine activity as a percentage of ^131I-OIH (^99mTc/^131I-OIH ratio) ([6]; 10 min): 100 ± 4%; Liver activity ([6]; 10 min after injection): 5.9 ± 0.8 %ID; Lung activity ([6]; 10 min after injection): 0.4 ± 0.2 %ID; Spleen activity ([6]; 10 min after injection): 0.1 ± 0.0 %ID; Urine activity ([6]; 10 min after injection): 54.1 ± 7.2 %ID; %Urine: urine activity as a percentage of ^131I-OIH (^99mTc/^131I-OIH ratio) ([6]; 60 min): 99 ± 2%; Blood activity ([6]; 60 min after injection): 0.3 %ID and 0.3 ± 0.1 %ID; Bowel activity (intestines and stomach) ([6]; 60 min after injection): 2.9 ± 1.4 %ID; Heart activity ([6]; 60 min after injection): 0.0 ± 0.0 %ID; Kidney activity ([6]; 60 min after injection): 0.7 ± 0.2 %ID; Liver activity ([6]; 60 min after injection): 0.8 ± 0.1 %ID; Lung activity ([6]; 60 min after injection): 0.1 ± 0.1 %ID; Spleen activity ([6]; 60 min after injection): 0.1 ± 0.2 %ID; Urine activity ([6]; 60 min after injection): 79.2 ± 6.4 %ID; Erythrocyte uptake ([7]; rats): 20%
3 | rhenium-tricarbonyl-N-(2-(4-methylbenzenesulphonate)ethyl))iminodiacetic acid [Re-OTs] | – | – | – | – | – | – | – | – | – | – | – | – | – | – | – | – | – | – | – | – | Stability on heating (HPLC) [8]: stable
4 | O=C(O)CNC(=O)c1ccccc1[131I] [OIH, ^131I-orthoidodohippurate] | 4.5 ± 0.4 | 1.3 ± 0.6 | 0.1 ± 0.0 | 5.2 ± 1.6 | 2.8 ± 0.6 | 0.3 ± 0.1 | 0.1 ± 0.0 | 54.4 ± 6.9 | 0.8 ± 0.1 | 1.1 ± 0.2 | 0.0 ± 0.0 | 1.0 ± 0.8 | 0.6 ± 0.1 | 0.1 ± 0.1 | 0.0 ± 0.0 | 84.8 ± 3.8 | 5.8 ± 1.0 | 1.8 ± 0.2 | 0.2 ± 0.0 | 4.8 ± 0.8 | Liver activity ([6]; 10 min after injection): 3.0 ± 0.9 %ID; Lung activity ([6]; 10 min after injection): 0.4 ± 0.1 %ID; Spleen activity ([6]; 10 min after injection): 0.1± 0.0 %ID; Urine activity ([6]; 10 min after injection): 54.2 ± 9.2 %ID; Blood activity ([6]; 60 min after injection): 0.5 ± 0.4 %ID; Bowel activity (intestines and stomach) ([6]; 60 min after injection): 1.2 ± 0.5 %ID; Heart activity ([6]; 60 min after injection): 0.1 ± 0.0 %ID; Kidney activity ([6]; 60 min after injection): 0.5 ± 0.2 %ID; Liver activity ([6]; 60 min after injection): 0.5 ± 0.1 %ID; Lung activity ([6]; 60 min after injection): 0.1 ± 0.1 %ID; Spleen activity ([6]; 60 min after injection): 0.1 ± 0.1 %ID; Urine activity ([6]; 60 min after injection): 80.2 ± 5.3 %ID; Red cell uptake [7]: 35%; Plasma protein binding [9]: 44%
5 | O=C(O)CNC(=O)c1ccc([18F])cc1 [^18F-PFH, p-^18F-fluorohippuran] | – | – | – | – | – | – | – | – | – | – | – | – | – | – | – | – | – | – | – | – | Activity in blood [10]: ~ 0.3 %ID; Activity in urine [10]: ~ 81 % ID
